# Test results as given in article PMC3504124 (Journal of the American Chemical Society, 2012).
# Key:
# [1] = molecular target: T1, SETD2 (Homo sapiens, UniProt Q9BYW2); experiment: Filter-paper methylation assay with [3H-Me]-SAM, IC50 against SETD2; format: biochemical; conditions: for preference to SETD2 over other examined methyltransferases: panel of 15 human methyltransferases
# T1 sequence (Q9BYW2 1347-1711): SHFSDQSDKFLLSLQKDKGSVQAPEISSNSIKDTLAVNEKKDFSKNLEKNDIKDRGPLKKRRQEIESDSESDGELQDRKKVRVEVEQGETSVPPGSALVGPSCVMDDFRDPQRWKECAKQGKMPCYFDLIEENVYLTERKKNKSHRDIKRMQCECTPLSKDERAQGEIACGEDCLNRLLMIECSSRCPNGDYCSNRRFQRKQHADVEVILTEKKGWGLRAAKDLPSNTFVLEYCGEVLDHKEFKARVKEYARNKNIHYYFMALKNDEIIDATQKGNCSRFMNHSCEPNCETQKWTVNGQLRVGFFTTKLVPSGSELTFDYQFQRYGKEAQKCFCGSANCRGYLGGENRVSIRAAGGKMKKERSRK
# Method in brief: (§1)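 Radiometric filter-paper assay: the methyl group from [3H-Me]-SAM is transferred to a peptide substrate, the peptide is captured by filter binding, and radioactivity is counted by scintillation. For SETD2, both SAM and peptide were below their Km. IC50 was obtained by fitting percent inhibition against inhibitor concentration.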
# [2] = test system: SUV39H2; experiment: Filter-paper methylation assay, potency against SUV39H2; format: biochemical, human
# Method in brief: as §1
# [3] = molecular target: T2, SET7/9 (Homo sapiens, UniProt Q8WTS6); experiment: Filter-paper methylation assay, IC50 against SET7/9; format: biochemical
# T2 sequence (Q8WTS6 1-366): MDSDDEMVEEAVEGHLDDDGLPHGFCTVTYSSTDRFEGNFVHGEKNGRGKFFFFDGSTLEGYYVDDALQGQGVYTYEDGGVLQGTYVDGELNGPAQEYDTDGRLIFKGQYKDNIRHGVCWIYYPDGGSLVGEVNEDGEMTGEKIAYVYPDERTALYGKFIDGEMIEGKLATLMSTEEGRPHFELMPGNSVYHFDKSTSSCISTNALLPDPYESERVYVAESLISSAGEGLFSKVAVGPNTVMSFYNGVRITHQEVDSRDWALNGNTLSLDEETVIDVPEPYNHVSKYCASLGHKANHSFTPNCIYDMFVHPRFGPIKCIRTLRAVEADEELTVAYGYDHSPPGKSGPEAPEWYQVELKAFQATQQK
# Method in brief: as §1
# [4] = molecular target: T1, SETD2; experiment: Kinetics analysis of SETD2-catalyzed methylation; format: biochemical
# [5] = molecular target: T3, GLP (Homo sapiens, UniProt Q9H9B1); experiment: Filter-paper methylation assay, IC50 against GLP; format: biochemical; conditions: read-out: IC50 for GLP
# T3 sequence (Q9H9B1 982-1266): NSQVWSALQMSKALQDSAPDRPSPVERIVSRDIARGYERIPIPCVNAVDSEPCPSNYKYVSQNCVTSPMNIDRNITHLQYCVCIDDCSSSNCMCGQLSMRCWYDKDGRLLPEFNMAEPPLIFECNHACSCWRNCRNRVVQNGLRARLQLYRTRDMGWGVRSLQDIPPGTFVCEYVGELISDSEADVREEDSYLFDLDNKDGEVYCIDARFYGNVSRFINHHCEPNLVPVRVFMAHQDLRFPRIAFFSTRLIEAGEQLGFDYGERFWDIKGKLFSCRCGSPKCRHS
# Method in brief: as §1
# [6] = molecular target: T4, G9a (Homo sapiens, UniProt Q96KQ7); experiment: Filter-paper methylation assay, IC50 against G9a; format: biochemical; conditions: read-out: IC50 for G9a
# T4 sequence (Q96KQ7 913-1193): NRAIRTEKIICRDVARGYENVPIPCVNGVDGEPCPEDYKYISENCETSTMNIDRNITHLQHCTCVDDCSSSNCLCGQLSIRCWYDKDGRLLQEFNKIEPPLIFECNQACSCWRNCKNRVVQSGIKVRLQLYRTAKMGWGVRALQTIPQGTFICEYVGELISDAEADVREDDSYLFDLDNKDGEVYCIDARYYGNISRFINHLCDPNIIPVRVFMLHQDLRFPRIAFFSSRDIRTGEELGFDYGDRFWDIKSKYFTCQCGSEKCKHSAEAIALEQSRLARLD
# [7] = molecular target: PRMT1 (Homo sapiens, UniProt Q99873); experiment: Filter-paper methylation assay, IC50 against PRMT1; format: biochemical; conditions: read-out: IC50 for PRMT1
# Method in brief: as §1
# [8] = molecular target: T5, SET8 (Homo sapiens, UniProt Q9NQR1); experiment: Filter-paper methylation assay, IC50 against SET8; format: biochemical; conditions: read-out: IC50 for SET8
# T5 sequence (Q9NQR1 232-393 limits assumed): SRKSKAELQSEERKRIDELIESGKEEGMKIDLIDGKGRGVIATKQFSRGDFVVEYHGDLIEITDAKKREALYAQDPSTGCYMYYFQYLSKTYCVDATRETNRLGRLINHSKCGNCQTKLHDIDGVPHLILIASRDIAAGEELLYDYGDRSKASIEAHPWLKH
# Method in brief: as §1
# [9] = molecular target: T6, CARM1 (Homo sapiens, UniProt Q86X55); experiment: Filter-paper methylation assay, IC50 against CARM1; format: biochemical; conditions: read-out: IC50 for CARM1
# T6 sequence (Q86X55 19-608): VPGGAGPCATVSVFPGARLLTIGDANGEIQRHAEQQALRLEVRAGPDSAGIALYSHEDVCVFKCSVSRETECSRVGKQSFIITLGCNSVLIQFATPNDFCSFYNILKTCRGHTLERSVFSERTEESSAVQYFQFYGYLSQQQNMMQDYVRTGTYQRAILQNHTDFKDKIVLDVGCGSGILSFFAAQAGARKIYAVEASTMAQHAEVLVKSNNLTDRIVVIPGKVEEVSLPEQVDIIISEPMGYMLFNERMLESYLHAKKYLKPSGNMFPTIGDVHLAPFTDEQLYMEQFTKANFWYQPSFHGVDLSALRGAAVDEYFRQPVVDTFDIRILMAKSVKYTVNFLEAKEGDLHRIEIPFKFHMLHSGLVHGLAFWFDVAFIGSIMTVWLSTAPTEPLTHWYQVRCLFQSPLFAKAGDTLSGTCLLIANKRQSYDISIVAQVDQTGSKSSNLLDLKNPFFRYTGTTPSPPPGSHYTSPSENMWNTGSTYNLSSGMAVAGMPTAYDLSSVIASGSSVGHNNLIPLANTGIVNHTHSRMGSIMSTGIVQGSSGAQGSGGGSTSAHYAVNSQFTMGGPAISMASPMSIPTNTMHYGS
# [10] = test system: DOT1L; conditions: read-out: in vitro IC50 on DOT1L; cited from earlier work
# Chain of PRMT1 (Q99873 10-352 isoform Q99873-3): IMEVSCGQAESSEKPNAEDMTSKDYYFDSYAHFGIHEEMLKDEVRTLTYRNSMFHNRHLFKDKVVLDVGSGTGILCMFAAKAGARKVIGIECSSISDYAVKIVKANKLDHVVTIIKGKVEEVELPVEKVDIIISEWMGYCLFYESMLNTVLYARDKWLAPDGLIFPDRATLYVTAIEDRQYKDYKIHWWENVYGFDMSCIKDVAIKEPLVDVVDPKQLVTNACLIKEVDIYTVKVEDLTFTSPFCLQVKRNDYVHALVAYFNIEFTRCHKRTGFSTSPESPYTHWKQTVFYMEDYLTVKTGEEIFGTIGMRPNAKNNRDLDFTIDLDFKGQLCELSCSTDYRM
structure (smiles),measurement,setting,value
"Nc1ncnc2c1ncn2[C@@H]1O[C@H](C[C@H](CC[C@H](N)C(=O)O)NCc2ccccc2)[C@@H](O)[C@H]1O [3d, N-benzyl sinefungin]","potency against SETD2 relative to sinefungin 2, 3a and 3b",[1]; fold higher potency,more than 10 fold
same,preference to SETD2 over other examined methyltransferases,[1],10~100 fold
same,drop in potency from 3c to 3d on SUV39H2,[2],10~50 fold
same,drop in potency from 3c to 3d on SET7/9,[3],10~50 fold
"C[S+](CC[C@H](N)C(=O)[O-])C[C@H]1O[C@@H](n2cnc3c(N)ncnc32)[C@H](O)[C@@H]1O (stereo partly shown) [SAM, S-adenosylmethionine, reference compound]",Km,"[4]; read-out: Km,SAM of SETD2, absence of Pr-SNF",1.21 ± 0.05 µM
"CCCNC(CCC(N)C(=O)O)C[C@H]1O[C@@H](n2cnc3c(N)ncnc32)[C@H](O)[C@@H]1O (stereo partly shown) [3c, N-propyl sinefungin]",enhancement of Kd by presence of SETD2's substrate,[4],8 fold
same,β,[4]; factor by which binding of inhibitor or substrate affects binding of the other,0.12 ± 0.01
same,IC50,"[4]; read-out: calculated IC50 against SETD2, calculated from kinetic constants",600 nM
same,Kd,"[4]; read-out: βKd to bind SETD2, presence of substrate",43 ± 4 nM
same,mechanism of inhibition versus peptide substrate,"[4]; varied inhibitor, fixed SAM (0.8 μM)",noncompetitive
same,mechanism of inhibition versus SAM cofactor,"[4]; varied inhibitor, fixed substrate (4 μM)",competitive
same,preference to SETD2 over other examined methyltransferases,[1],2~200 fold
same,IC50,[5],> 100000 nM
same,IC50,[6],> 100000 nM
same,IC50,[7],9500 ± 400 nM
same,IC50,[3]; read-out: IC50 for SET7/9,2200 ± 400 nM
same,IC50,[8],> 100000 nM
same,IC50,[9],2960 ± 300 nM
